# Source: ChEMBL document CHEMBL2069288, “Virtual screening leads to the discovery of novel non-nucleotide P2Y₁ receptor antagonists” (Bioorg Med Chem, 2012)
# Legend:
# P2Y purinoceptor 1 [1] = target: T1, P2Y purinoceptor 1 (Homo sapiens, UniProt P47900); assay: Displacement of [125I]MRS2500 from human P2Y1R expressed in Sf9 cell membrane at 20 uM
# Summary of the method: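 Binding screen used hP2Y1R-expressing Sf9 cell membranes and about 0.2 nM [125I]MRS2500. Each test compound was applied at 20 µM, and the value is percent inhibition of specific radioligand binding.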
# P2Y purinoceptor 1 [2] = target: T1, P2Y purinoceptor 1; assay: Displacement of [125I]MRS2500 from human P2Y1R expressed in Sf9 cell membrane
# Summary of the method: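 Competition binding used membranes of Sf9 insect cells expressing hP2Y1R, with [125I]MRS2500 at approximately 0.2 nM.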
# P2Y purinoceptor 1 [3] = target: T1, P2Y purinoceptor 1; assay: Antagonist activity at human P2Y1R expressed in human 1321N1 cells assessed as inhibition of 2-MeSADP-induced increase in intracellular calcium mobilization at 10 uM; format: functional, cell-based
# Summary of the method: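 hP2Y1R-expressing 1321N1 cells were kept in DMEM with 5% FBS and geneticin, grown overnight to about 60–80% confluency, and loaded with Calcium 4 dye for 1 h at room temperature without washing. Test compound at 10 µM was added 20 min before 2-MeSADP (30 nM; curves 10−9–10−5 M). Read-out was fluorescence (ex 485/em 525 nm), peak minus basal, in triplicate.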
# P2Y purinoceptor 1 [4] = target: T1, P2Y purinoceptor 1; assay: Antagonist activity at human P2Y1R expressed in human 1321N1 cells assessed as inhibition of 2-MeSADP-induced increase in intracellular inositol phosphate generation; format: functional, cell-based
# Summary of the method: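 In 1321N1 cells stably expressing hP2Y1R, cells were labeled 18–24 h at 37°C with 2-[3H]myo-inositol in inositol-free DMEM. Agonist-stimulated [3H]inositol phosphate accumulation was measured over 10 min at 37°C with 10 mM LiCl. Total inositol phosphates were separated by anion-exchange chromatography. IC50 is the mean of 3 independent concentration-effect curves.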
# T1 sequence (P47900 whole entry): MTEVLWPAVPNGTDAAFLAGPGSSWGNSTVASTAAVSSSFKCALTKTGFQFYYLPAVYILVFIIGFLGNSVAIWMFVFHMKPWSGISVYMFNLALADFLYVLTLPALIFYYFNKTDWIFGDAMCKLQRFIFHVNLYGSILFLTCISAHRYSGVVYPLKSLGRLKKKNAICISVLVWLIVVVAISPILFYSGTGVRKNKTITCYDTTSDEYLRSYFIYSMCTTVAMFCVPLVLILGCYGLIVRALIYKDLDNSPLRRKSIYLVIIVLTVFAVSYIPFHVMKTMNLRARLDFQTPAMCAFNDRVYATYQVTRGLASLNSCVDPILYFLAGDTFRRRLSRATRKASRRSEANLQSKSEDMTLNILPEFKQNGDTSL
inhibition (P2Y purinoceptor 1 [1]) [%],Ki (P2Y purinoceptor 1 [2]) [µM],inhibition (P2Y purinoceptor 1 [3]) [%],IC50 (P2Y purinoceptor 1 [4]) [µM],SMILES
20,,,,Cn1nnc2c(Cc3ccc(S(N)(=O)=O)cc3)ncnc21
,6,,,COc1cc(NS(=O)(=O)c2ccc(NC(=O)Nc3cccc(Cl)c3)cc2)nc(OC)n1
< 10,,< 5,,Cc1noc(NS(=O)(=O)c2ccc(NC(=O)Nc3ccccc3)cc2)c1C
< 10,,11.3,,Cc1noc(NS(=O)(=O)c2ccc(NC(=O)Nc3ccc(F)c(F)c3)cc2)c1C
< 10,,9.4,0.13,Cc1ccc(NC(=O)Nc2ccc(S(=O)(=O)Nc3onc(C)c3C)cc2)cc1C
20,,,,COc1ccc(S(=O)(=O)Nc2ccc3c(c2)C(=O)Nc2ccccc2O3)cc1OC
30,,,,CC1=C2C(=O)NC(SCC(=O)Nc3ccc(S(=O)(=O)NCCCC(=O)O)cc3)=NC2SC1C(=O)O (configuration not stated)
,10,,,CCc1nnc(NS(=O)(=O)c2ccc(NC(=O)Nc3ccc(C(F)(F)F)cc3)cc2)s1
20,,,,O=C(CSC1=NC(=O)N(CCCN2CCOCC2)C2CCCC12)Nc1ccc2c(c1)OCO2 (configuration not stated)
20,,,,COc1ccc(S(=O)(=O)NCC(c2ccc3c(c2)OCO3)N2CCN(C)CC2)cc1OC (configuration not stated)
< 10,,9.1,,COc1ccc(NC(=O)Nc2ccc(S(=O)(=O)Nc3onc(C)c3C)cc2)cc1OC
20,,,,Cc1cc(NC(=O)CSc2ccc3nnc(CCNS(=O)(=O)c4ccccc4)n3n2)no1
,≥ 100,10.2,,Cc1noc(NS(=O)(=O)c2ccc(NC(=O)Nc3cc(F)cc(F)c3)cc2)c1C
,42,31.3,,Cc1noc(NS(=O)(=O)c2ccc(NC(=O)Nc3ccc(F)c(Cl)c3)cc2)c1C
,13,36.8,0.14,Cc1noc(NS(=O)(=O)c2ccc(NC(=O)Nc3ccc(Cl)c(Cl)c3)cc2)c1C
,≥ 100,21.7,,Cc1noc(NS(=O)(=O)c2ccc(NC(=O)Nc3cccc(Cl)c3)cc2)c1C
40,,,,CN(C)CCCN(C(=O)c1ccco1)c1nc2cc3c(cc2s1)OCO3
20,,,,Cn1c(=O)[nH]c(=O)c2nc(NCCCO)n(CC(O)COc3ccccc3)c21 (configuration not stated)
,27,17.6,,Cc1noc(NS(=O)(=O)c2ccc(NC(=O)Nc3cc(Cl)cc(Cl)c3)cc2)c1C
,45,32.7,,Cc1noc(NS(=O)(=O)c2ccc(NC(=O)Nc3ccc(C(F)(F)F)cc3)cc2)c1C
